What all share (format): functional, cell-based
In test [1] the test system is K562. Description: Cytotoxicity against human K562 cells incubated for 2 hrs by cell titre blue viability assay. As to conditions: K562, 2 h. The method in brief: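 Viability read by CellTiter-Blue, normalized to untreated control and background-corrected. Media: K562 RPMI-1640, MelJuSo IMDM, U2OS DMEM, each with 8% FCS; 5% CO2, 37 °C.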
Test [2] concerns MEL-JUSO. Description: Cytotoxicity against human MEL-JUSO cells incubated for 2 hrs by cell titre blue viability assay.
In another test the test system is U2OS. Description: Cytotoxicity against human U2OS cells incubated for 2 hrs by cell titre blue viability assay.
The test system of test [3] is K562. Description: Induction of DNA damage in human K562 cells assessed as increase in gammaH2AX at 10 uM for 2 hrs by Western blotting analysis. The procedure, abridged: (§1)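 K562 cells treated 2 h with drug (10 μM; also 1 and 5 μM), washed and lysed directly in SDS sample buffer. Lysates separated by SDS-PAGE and blotted to PVDF. Probed for γH2AX (1:1000) with β-actin loading control and IRDye 800CW anti-mouse secondary; infrared imaging. γH2AX normalized to actin. Etoposide was the positive control. At 10 μM: mean ± SD of three independent experiments.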

For test [4], the system named is K562. Briefly: Induction of DNA damage in human K562 cells assessed as increase in gammaH2AX at 1 to 5 uM for 2 hrs by Western blotting analysis. To be noted: dose 1-5 µM. The method in brief: as §1
The test system of test [5] is K562. Briefly: Induction of DNA damage in human K562 cells assessed as DNA double strand break measured by constant gel field electrophoresis. The method in brief:
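Double-strand breaks resolved by constant-field gel electrophoresis and quantified as broken DNA relative to total DNA. Etoposide was the positive control. Mean ± SD of three independent experiments.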

Test [6] concerns MEL-JUSO. Briefly: Effect of chromatin damage activity in human MEL-JUSO cells stably expressing PAGFPH2A assessed as histone eviction measured upto 60 mins measured by confocal microscopic analysis.

SMILES strings stand for the structures. Active and inactive are the calls of the source. The calls are words filed in the database; no cut-off is given here.

Turning to `COc1cccc2c1C(=O)c1c(O)c3c(c(O)c1C2=O)C[C@@](O)(C(=O)CO)C[C@@H]3O[C@H]1CC[C@H](O)[C@H](C)O1`, the concentration for half-maximal inhibition (IC50) (usually the concentration at which inhibition is half-maximal) was 1620 nM in the test on K562 [1], 2430 nM in the test on MEL-JUSO [2] and 10000 nM in the test on U2OS. Besides, the result with K562 [3], in the test with K562 [4], with K562 [5] and with MEL-JUSO [6] was Active.
Turning to `CC[C@]1(O)Cc2c(O)c3c(c(O)c2[C@@H](O[C@H]2C[C@H](N)[C@H](O)[C@H](C)O2)C1)C(=O)c1c(OC)cccc1C3=O`, the IC50 in the test with K562 [1] stood at 42 nM; in the test on MEL-JUSO [2], 372 nM; in the test with U2OS, 237 nM. Besides, the result in the test on K562 [3], with K562 [4] and in the test with K562 [5] was Active.
In the case of `COc1cccc2c1C(=O)c1c(O)c3c(c(O)c1C2=O)C[C@@](O)(C(=O)CO)C[C@@H]3O[C@H]1C[C@H](O)[C@H](N)[C@H](C)O1`, the IC50 in the test with K562 [1] is 381 nM; in the test on MEL-JUSO [2], 998 nM; in the test with U2OS it was 1120 nM. Also, the outcome in the test with K562 [3], in the test on K562 [4] and in the test with K562 [5] was Active.
As to `COc1cccc2c1C(=O)c1c(O)c3c(c(O)c1C2=O)C[C@@](O)(C(=O)CO)C[C@@H]3O[C@H]1C[C@H](N2CCOCC2)[C@H](O)[C@H](C)O1`, the figures for the 50% inhibitory concentration (IC50) with K562 [1], in the test with MEL-JUSO [2] and in the test on U2OS were 64 nM, 51 nM and 77 nM, respectively. For the same compound, the outcome in the test with K562 [3], in the test on K562 [4] and with K562 [5] was inactive. Moreover, the outcome with MEL-JUSO [6] was Active.
On to `CC[C@]1(O)Cc2c(O)c3c(c(O)c2[C@@H](O[C@H]2C[C@H](N(C)C)[C@H](O)[C@H](C)O2)C1)C(=O)c1c(OC)cccc1C3=O`, for which the IC50 in the test on K562 [1] stood at 1180 nM; in the test with MEL-JUSO [2] it was 1810 nM; in the test with U2OS, 1360 nM. In addition, the result with K562 [3], with K562 [4] and with K562 [5] was inactive. For the same compound, in the test on MEL-JUSO [6], the result was Active.
As for `CC[C@@]1(O)C[C@H](O[C@H]2C[C@H](N)[C@H](O)[C@H](C)O2)c2c(O)c3c(c(O)c2[C@H]1C(=O)OC)C(=O)c1cccc(O)c1C3=O`, the IC50 amounted to 5320 nM in the test with K562 [1], 4290 nM in the test with MEL-JUSO [2] and 10000 nM in the test on U2OS. Moreover, the outcome in the test with K562 [3], with K562 [4] and in the test with K562 [5] was Active.
On to `COc1cccc2c1C(=O)c1c(O)c3c(c(O)c1C2=O)C[C@@](O)(C(=O)CO)C[C@@H]3O[C@H]1C[C@H](N2CCCCC2)[C@H](O)[C@H](C)O1`, for which the concentration for half-maximal inhibition (IC50) is 195 nM in the test on K562 [1], 78 nM in the test with MEL-JUSO [2] and 105 nM in the test on U2OS. Moreover, the result in the test on K562 [3], in the test on K562 [4] and in the test with K562 [5] was inactive. Moreover, in the test with MEL-JUSO [6], the result was Active.
On to `CC(=O)[C@]1(O)Cc2c(O)c3c(c(O)c2[C@@H](O[C@H]2C[C@H](N)[C@H](O)[C@H](C)O2)C1)C(=O)c1ccccc1C3=O` [IDARUBICIN], for which the IC50 in the test with MEL-JUSO [2] was 89 nM; in the test with U2OS, 24 nM.
Consider `CC(=O)[C@]1(O)Cc2c(O)c3c(c(O)c2[C@@H](O[C@H]2C[C@H](N(C)C)[C@H](O[C@H]4C[C@H](O)[C@H](O[C@H]5CCC(=O)[C@H](C)O5)[C@H](C)O4)[C@H](C)O2)C1)C(=O)c1ccccc1C3=O`, for which the IC50 with K562 [1] is 20 nM; in the test on MEL-JUSO [2] it was 8 nM; in the test on U2OS it was 12 nM. The result in the test with K562 [3], with K562 [4] and with K562 [5] was inactive.
On to `COc1cccc2c1C(=O)c1c(O)c3c(c(O)c1C2=O)C[C@@](O)(C(=O)CO)C[C@@H]3O[C@H]1C[C@H](O)[C@H](O)[C@H](C)O1` [HYDROXYRUBICIN], for which the figures for the IC50 in the test with K562 [1], in the test on MEL-JUSO [2] and in the test with U2OS were 856 nM, 1900 nM and 6790 nM, respectively. Also, the outcome in the test with K562 [3], in the test with K562 [4], in the test with K562 [5] and with MEL-JUSO [6] was Active.
In the case of `CC(=O)[C@]1(O)Cc2c(O)c3c(c(O)c2[C@@H](O[C@H]2C[C@H](N)[C@H](O[C@H]4C[C@H](O)[C@H](O[C@H]5CCC(=O)[C@H](C)O5)[C@H](C)O4)[C@H](C)O2)C1)C(=O)c1ccccc1C3=O`, the values for the IC50 in the test with K562 [1], with MEL-JUSO [2] and in the test on U2OS were 230 nM, 680 nM and 376 nM, respectively. Moreover, the result in the test on K562 [3], in the test with K562 [4] and with K562 [5] was Active.
Take `COc1cccc2c1C(=O)c1c(O)c3c(c(O)c1C2=O)C[C@@](O)(C(C)=O)C[C@@H]3O[C@H]1C[C@H](N)[C@H](O)[C@H](C)O1` [DAUNORUBICIN]: the IC50 in the test with MEL-JUSO [2] worked out at 286 nM; in the test on U2OS, 61 nM.
With `COc1cccc2c1C(=O)c1c(O)c3c(c(O)c1C2=O)C[C@@](O)(CCO)C[C@@H]3O[C@H]1C[C@H](N(C)C)[C@H](O)[C@H](C)O1`, the IC50 in the test with K562 [1] stood at 1620 nM; in the test on MEL-JUSO [2] it was 2870 nM; with U2OS it was 4210 nM. The outcome in the test with K562 [3], in the test on K562 [4] and in the test with K562 [5] was inactive. Further, in the test with MEL-JUSO [6], the outcome was Active.
On to `COc1cccc2c1C(=O)c1c(O)c3c(c(O)c1C2=O)C[C@@](O)(C(=O)CO)C[C@@H]3O[C@H]1C[C@H](O)[C@H](N(C)C)[C@H](C)O1`, for which the IC50 in the test on K562 [1] was 129 nM; in the test with MEL-JUSO [2], 433 nM; in the test on U2OS, 285 nM. The result in the test on MEL-JUSO [6] was Active.
As for `CC[C@@]1(O)C[C@H](O[C@H]2C[C@H](N(C)C)[C@H](O)[C@H](C)O2)c2c(O)c3c(c(O)c2[C@H]1C(=O)OC)C(=O)c1cccc(O)c1C3=O`, the IC50 came out at 1100 nM in the test with K562 [1], 835 nM with MEL-JUSO [2] and 1130 nM in the test with U2OS. For the same compound, the outcome in the test with K562 [3], in the test on K562 [4] and in the test with K562 [5] was inactive.
Take `COc1cccc2c1C(=O)c1c(O)c3c(c(O)c1C2=O)C[C@@](O)(C(=O)CO)C[C@@H]3O[C@H]1C[C@H](N(C)C)[C@H](O[C@H]2C[C@H](O)[C@H](O[C@H]3CCC(=O)[C@H](C)O3)[C@H](C)O2)[C@H](C)O1` (single isomer, unassigned): the values for the IC50 in the test with K562 [1] and in the test with U2OS were 19 nM and 11 nM, respectively. The outcome in the test on K562 [3], in the test on K562 [4] and in the test with K562 [5] was inactive. In the test on MEL-JUSO [6], the outcome was Active.
On to `CC[C@@]1(O)C[C@H](O[C@H]2C[C@H](N(C)C)[C@H](O[C@H]3C[C@H](O)[C@H](O[C@H]4CCC(=O)[C@H](C)O4)[C@H](C)O3)[C@H](C)O2)c2c(cc3c(c2O)C(=O)c2c(O)cccc2C3=O)[C@H]1C(=O)OC` [ACLARUBICIN], for which the IC50 came out at 31 nM in the test with K562 [1], 99 nM with MEL-JUSO [2] and 209 nM in the test on U2OS. Further, the result in the test on K562 [3], in the test on K562 [4] and in the test on K562 [5] was inactive.
With `COc1cccc2c1C(=O)c1c(O)c3c(c(O)c1C2=O)C[C@@](O)(C(=O)CO)C[C@@H]3O[C@H]1C[C@H](N)[C@H](O)[C@H](C)O1` [DOXORUBICIN], the IC50 in the test on MEL-JUSO [2] was determined as 523 nM; in the test on U2OS it was 339 nM. The result in the test with MEL-JUSO [6] was Active.
As to `COc1cccc2c1C(=O)c1c(O)c3c(c(O)c1C2=O)C[C@@](O)(C(=O)CO)C[C@@H]3O[C@H]1C[C@H](N2CCC2)[C@H](O)[C@H](C)O1`, the concentration for half-maximal inhibition (IC50) worked out at 379 nM with K562 [1], 297 nM with MEL-JUSO [2] and 159 nM with U2OS. Besides, the result with K562 [3], in the test on K562 [4] and in the test on K562 [5] was inactive. Also, the outcome in the test with MEL-JUSO [6] was Active.
`COc1cccc2c1C(=O)c1c(O)c3c(c(O)c1C2=O)C[C@@](O)(C(=O)CO)C[C@@H]3O[C@H]1C[C@H](N2CCCC2)[C@H](O)[C@H](C)O1`: the IC50 in the test on K562 [1] came to 172 nM; in the test with MEL-JUSO [2], 73 nM; with U2OS it was 122 nM. Further, the outcome in the test with K562 [3], in the test on K562 [4] and with K562 [5] was inactive. Besides, the result with MEL-JUSO [6] was Active.
As for `COc1cccc2c1C(=O)c1c(O)c3c(c(O)c1C2=O)C[C@@](O)(CCO)C[C@@H]3O[C@H]1C[C@H](N)[C@H](O)[C@H](C)O1` [13-DEOXYDOXORUBICIN], the concentration for half-maximal inhibition (IC50) worked out at 1790 nM in the test on K562 [1], 1150 nM with MEL-JUSO [2] and 891 nM in the test on U2OS. Moreover, the result with K562 [3], with K562 [4] and with K562 [5] was Active.
In the case of `COc1cccc2c1C(=O)c1c(O)c3c(c(O)c1C2=O)C[C@@](O)(C(=O)CO)C[C@@H]3O[C@H]1C[C@H](N=[N+]=[N-])[C@H](O)[C@H](C)O1`, the figures for the IC50 in the test with K562 [1], with MEL-JUSO [2] and in the test on U2OS were 84 nM, 1220 nM and 10000 nM, respectively. In addition, the outcome in the test on K562 [3], in the test on K562 [4], in the test on K562 [5] and with MEL-JUSO [6] was Active.

Source of the values: ChEMBL document CHEMBL5360645, “Re-Exploring the Anthracycline Chemical Space for Better Anti-Cancer Compounds” (J Med Chem, 2023).
